“And” between values parts separate entries of the source, which are not always exact repeats. Identical values can stand only once.
Legend:
SNU1 = assay: In vitro cytotoxicity activity against human stomach cancer cell lines SNU-1; format: functional, cell-based
Summary of the method: (§1)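 Human stomach cancer lines in RPMI-1640 with 10% heat-inactivated FCS and penicillin/streptomycin, 37 °C, 5% CO2, seeded to stay in exponential growth. Compound added as 0.1–100.0 μg/mL solutions (stock, diluted 1:10 in well), triplicate, 4 days. MTT for 4 h, formazan dissolved in DMSO or acidified 2-propanol, read at 540 nm. IC50 from OD relative to control by probit analysis, ≥3 experiments.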

SNU-16 = assay: In vitro cytotoxicity activity against human stomach cancer cell lines SNU-16; format: functional, cell-based; summary of the method: as §1
MKN-45 = assay: Cytotoxicity activity against human stomach adenocarcinoma cell lines MKN-45by using MTT assay; format: functional, cell-based; summary of the method: as §1
NCI-N87 = assay: In vitro cytotoxicity activity against human stomach cancer cell lines NCI-N87; format: functional, cell-based; summary of the method: as §1
[1] = test system: KATO III stomach cancer cell line; assay: Cytotoxicity activity against human stomach adenocarcinoma cell lines KATO-III by using MTT assay; format: functional, cell-based; summary of the method: as §1
PC-14 = assay: Cytotoxicity activity against human non-small cell lung adenocarcinoma cell lines PC-14 by using MTT assay; format: functional, cell-based
SNU-5 = assay: In vitro cytotoxicity activity against human stomach cancer cell lines SNU-5; format: functional, cell-based; summary of the method: as §1
PC-9 = assay: Cytotoxicity activity against human non-small cell lung adenocarcinoma cell lines PC-9 by using MTT assay; format: functional, cell-based
Mus musculus [2] = assay: Antitumor activity against L1210 Leukemia cells in mice at their respective dose at 3.1 mg/kg, ip, days; format: functional, organism-based; parameters: dose 3.1 mg/kg; details: Leukemia cell
Summary of the method: (§2)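 BDF1 male mice inoculated ip on day 0 with 1 × 10^6 viable (trypan blue-excluding) L1210 cells, or cisplatin-resistant L1210 cells, maintained by serial ip passage in DBA/2 mice. The resistant line came from continuous exposure to rising cisplatin and was passaged in DBA/2 mice given cisplatin 5 mg/kg ip on days 1 and 5. Drug ip on days 1, 5, 9; seven mice per dose; end day 50; %T/C from mean survival time.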

Mus musculus [3] = organism: Mus musculus; assay: Number of toxic deaths/number of animals tested; format: functional, organism-based
Summary of the method: (§3)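 L1210-bearing BDF1 mice (1 × 10^6 cells ip, day 0), seven per dose group, treated ip on days 1, 5 and 9. Toxic deaths counted per group. Cures are animals without gross evidence of tumor on day 50, when experiments ended.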

Mus musculus [4] = assay: The serum levels of blood urea nitrogen in mice after a single intraperitoneal at dose 6.0 mg/kg on day1; format: functional, organism-based; parameters: dose 6 mg/kg
Summary of the method: (§4)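 Male ICR mice, single ip dose on day 0 in 0.5% carboxymethylcellulose sodium in water, six per group. Blood drawn from the posterior vena cava under anesthesia on days 1, 4, 8. Serum obtained by centrifugation (1500g, 10 min) and run on a biochemistry analyzer. Values are mean ± SE.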

Mus musculus [5] = assay: The serum levels of creatinine in mice after a single intraperitoneal at dose 6.0 mg/kg on day 4; format: functional, organism-based; parameters: dose 6 mg/kg; summary of the method: as §4
L1210 [6] = assay: Antitumor activity against L1210 Leukemia cells in mice at 6.25 mg/kg; format: functional, organism-based; parameters: dose 6.25 mg/kg; details: Mus musculus; summary of the method: as §2
L1210 [7] = assay: Antitumor activity against Cisplatin-Resistant L1210 Leukemia cells in mice at their respective dose at 3.1 mg/kg, ip, days; format: functional, organism-based; parameters: dose 3.1 mg/kg; details: Mus musculus; summary of the method: as §2
Mus musculus [8] = assay: The serum levels of creatinine in mice after a single intraperitoneal at dose 6.0 mg/kg on day1; format: functional, organism-based; parameters: dose 6 mg/kg; summary of the method: as §4
Mus musculus [9] = assay: Antitumor activity against L1210 Leukemia cells in mice at their respective dose at 1.5 mg/kg, ip, days; format: functional, organism-based; parameters: dose 1.5 mg/kg; details: Leukemia cell; summary of the method: as §2
L1210 [10] = assay: Antitumor activity against Cisplatin-Resistant L1210 Leukemia cells in mice at their respective dose at 1.5 mg/kg, ip, days; format: functional, organism-based; parameters: dose 1.5 mg/kg; details: Mus musculus; summary of the method: as §2
Mus musculus [11] = assay: The serum levels of blood urea nitrogen in mice after a single intraperitoneal at dose 6.0 mg/kg on day 4; format: functional, organism-based; parameters: dose 6 mg/kg; summary of the method: as §4
Mus musculus [12] = assay: The serum levels of creatinine in mice after a single intraperitoneal at dose 6.0 mg/kg on day 8; format: functional, organism-based; parameters: dose 6 mg/kg; summary of the method: as §4
Mus musculus [13] = assay: The serum levels of blood urea nitrogen in mice after a single intraperitoneal at dose 6.0 mg/kg on day 8; format: functional, organism-based; parameters: dose 6 mg/kg; summary of the method: as §4
L1210 [14] = assay: Antitumor activity against L1210 Leukemia cells in mice at 50 mg/kg; format: functional, organism-based; parameters: dose 50 mg/kg; details: Mus musculus; summary of the method: as §2
[15] = Number of deaths/number of animals tested; out of 7 mouse; format: functional; summary of the method: as §3
L1210 [16] = assay: Antitumor activity against Cisplatin-Resistant L1210 Leukemia cells in mice at their respective dose at 25 mg/kg, ip, days; format: functional, organism-based; parameters: dose 25 mg/kg; details: Mus musculus; summary of the method: as §2
L1210 [17] = assay: Antitumor activity against L1210 (murine leukemia) cells in mice at 100 mg/kg i.p.; format: functional, organism-based; parameters: dose 100 mg/kg; details: Mus musculus; summary of the method: as §2
Mus musculus [18] = assay: The serum levels of blood urea nitrogen in mice after a single intraperitoneal at dose 150 mg/kg on day1; format: functional, organism-based; parameters: dose 150 mg/kg; summary of the method: as §4
L1210 [19] = assay: Antitumor activity against Cisplatin-Resistant L1210 Leukemia cells in mice at their respective dose at 100 mg/kg, ip, days; format: functional, organism-based; parameters: dose 100 mg/kg; details: Mus musculus; summary of the method: as §2
L1210 [20] = assay: Antitumor activity against Cisplatin-Resistant L1210 Leukemia cells in mice at their respective dose at 50 mg/kg, ip, days; format: functional, organism-based; parameters: dose 50 mg/kg; details: Mus musculus; summary of the method: as §2
Mus musculus [21] = assay: The serum levels of blood urea nitrogen in mice after a single intraperitoneal at dose 150 mg/kg on day 4; format: functional, organism-based; parameters: dose 150 mg/kg; summary of the method: as §4
Mus musculus [22] = assay: The serum levels of creatinine in mice after a single intraperitoneal at dose 150 mg/kg on day 4; format: functional, organism-based; parameters: dose 150 mg/kg; summary of the method: as §4
Mus musculus [23] = assay: The serum levels of blood urea nitrogen in mice after a single intraperitoneal at dose 150 mg/kg on day 8; format: functional, organism-based; parameters: dose 150 mg/kg; summary of the method: as §4
L1210 [24] = assay: Antitumor activity against L1210 Leukemia cells in mice at 12.5 mg/kg; format: functional, organism-based; parameters: dose 12.5 mg/kg; details: Mus musculus; summary of the method: as §2
Mus musculus [25] = organism: Mus musculus; assay: Number of cures/number of animals tested; out of 7 mouse; format: functional, organism-based; summary of the method: as §3
Mus musculus [26] = assay: The serum levels of creatinine in mice after a single intraperitoneal at dose 150 mg/kg on day 8; format: functional, organism-based; parameters: dose 150 mg/kg; summary of the method: as §4
Mus musculus [27] = assay: The serum levels of creatinine in mice after a single intraperitoneal at dose 150 mg/kg on day1; format: functional, organism-based; parameters: dose 150 mg/kg; summary of the method: as §4
L1210 [28] = assay: Antitumor activity against L1210 Leukemia cells in mice at 25 mg/kg; format: functional, organism-based; parameters: dose 25 mg/kg; details: Mus musculus; summary of the method: as §2

CARBOPLATIN [listing 1 of 2 here]
IC50 (SNU1): 37.78 µg/mL
IC50 (SNU-16): 34.02 µg/mL
IC50 (MKN-45): 6.4 µg/mL
IC50 (NCI-N87): 153.38 µg/mL
IC50 [1]: 10.5 µg/mL
IC50 (PC-14): 5.8 µg/mL
IC50 (SNU-5): 10.75 µg/mL
IC50 (PC-9): 19 µg/mL

CISPLATIN [listing 1 of 2 here]
IC50 (SNU1): 2.9 µg/mL
IC50 (SNU-16): 2.83 µg/mL
IC50 (MKN-45): 0.51 µg/mL
IC50 (NCI-N87): 13.73 µg/mL
IC50 [1]: 0.83 µg/mL
IC50 (PC-14): 0.77 µg/mL
IC50 (SNU-5): 1.29 µg/mL
IC50 (PC-9): 1.03 µg/mL

CISPLATIN [listing 2 of 2 here]
T/C (Mus musculus [2]): 167%
Ratio (Mus musculus [3]): 5 and 2
BUN (Mus musculus [4]): 24.8 mg 100ml-1
Creatinine (Mus musculus [5]): 0.28 mg 100ml-1
T/C (L1210 [6]): 82%
T/C (L1210 [7]): 109%
Creatinine (Mus musculus [8]): 0.26 mg 100ml-1
T/C (Mus musculus [9]): 142%
T/C (L1210 [10]): 86%
BUN (Mus musculus [11]): 43.1 mg 100ml-1
Creatinine (Mus musculus [12]): 0.4 mg 100ml-1
BUN (Mus musculus [13]): 32.5 mg 100ml-1

CARBOPLATIN [listing 2 of 2 here]
Ratio (Mus musculus [3]): 1
T/C (L1210 [14]): 196%
Ratio [15]: 2
T/C (L1210 [16]): 98%
T/C (L1210 [17]): 197%
BUN (Mus musculus [18]): 24.4 mg 100ml-1
T/C (L1210 [19]): 81%
T/C (L1210 [20]): 132%
T/C (L1210 [6]): 107%
BUN (Mus musculus [21]): 21.1 mg 100ml-1
Creatinine (Mus musculus [22]): 0.19 mg 100ml-1
BUN (Mus musculus [23]): 28.6 mg 100ml-1
T/C (L1210 [24]): 125%
Ratio (Mus musculus [25]): 1 and 2
Creatinine (Mus musculus [26]): 0.31 mg 100ml-1
Creatinine (Mus musculus [27]): 0.25 mg 100ml-1
T/C (L1210 [28]): 148%
